Laboratory results published in ChEMBL document CHEMBL1131317, “Antitumor agents. 181. Synthesis and biological evaluation of 6,7,2',3',4'-substituted-1,2,3,4-tetrahydro-2-phenyl-4-quinolones as a new class of antimitotic antitumor agents” (J Med Chem, 1998).
≈ marks a conversion by molar mass, not a printed value.

Key:
A549 = test: Cytotoxicity against human lung carcinoma cells (A-549) using SRB assay.; format: functional; details: read-out: ED50 (the source's name)
Procedure, shortened: (§1)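 Cells grown at 37 °C in RPMI-1640 with 10% FBS and 100 µg/mL kanamycin, humidified 5% CO2. Seeding density set per line so control A562 reads 1-2.5. Drug given from DMSO stocks, final DMSO ≤2% (v/v), for 3 days. SRB stain, absorbance at 562 nm. […] Triplicates.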

CAKI-1 = test: Cytotoxicity against human renal cancer cells (CAKI-1) using SRB assay.; format: functional; details: read-out: ED50 (the source's name); procedure, shortened: as §1
Tubulin = Tubulin (Bos taurus, UniProt Q6B856+Q862L2+Q862F3); test: Inhibition of bovine brain tubulin polymerization (ITP).
KB = test: Cytotoxicity against human epidermoid carcinoma of the nasopharyngeal cells (KB) using SRB assay.; format: functional; details: read-out: ED50 (the source's name); procedure, shortened: as §1
Tubulin (Bos taurus) [1] = target: T1, Tubulin (Bos taurus) (UniProt Q6B856+Q862L2+Q862F3); test: % inhibition of [3H]colchicine binding to bovine brain tubulin at a concentration of 5 uM
Procedure, shortened: (§2)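 [3H]colchicine at 5 µM incubated with 1 µM tubulin. Inhibitor present at the stated concentration (5 or 1 µM). Result given as % inhibition of colchicine binding ± SD.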

MCF7 = test: Cytotoxicity against human breast cancer cells (MCF-7) using SRB assay.; format: functional; details: read-out: ED50 (the source's name); procedure, shortened: as §1
HCT-8 = test: Cytotoxicity against human ileocecal carcinoma cells (HCT-8) using SRB assay.; format: functional; details: read-out: ED50 (the source's name); procedure, shortened: as §1
Tubulin (Bos taurus) [2] = target: T1, Tubulin (Bos taurus); test: The compound was tested for the % inhibition of [3H]colchicine binding to bovine brain tubulin at a concentration of 1 uM; procedure, shortened: as §2
SK-MEL-2 = test: The compound was tested for the cytotoxicity for the cell lines of human melanoma cancer (SKMEL-2) using SRB assay.; format: functional; details: read-out: ED50 (the source's name); procedure, shortened: as §1

SMILES	IC50 (Tubulin)	inhibition (Tubulin (Bos taurus) [1])	inhibition (Tubulin (Bos taurus) [2])	EC50 (A549)	EC50 (CAKI-1)	EC50 (KB)	EC50 (MCF7)	EC50 (HCT-8)	EC50 (SK-MEL-2)
COc1cccc([C@@H]2CC(=O)c3cc4c(cc3N2)OCO4)c1	0.69 µM	67%		0.03 mg/L (≈ 0.101 µM)	0.25 mg/L (≈ 0.841 µM)	0.02 mg/L (≈ 0.0673 µM)	0.03 mg/L (≈ 0.101 µM)	0.02 mg/L (≈ 0.0673 µM)	
O=C1CC(c2cccc(F)c2)Nc2cc3c(cc21)OCO3 (configuration not stated)	0.75 µM	75%		0.012 mg/L (≈ 0.0421 µM)	0.016 mg/L (≈ 0.0561 µM)	0.012 mg/L (≈ 0.0421 µM)	0.032 mg/L (≈ 0.112 µM)	0.016 mg/L (≈ 0.0561 µM)	0.016 mg/L (≈ 0.0561 µM)
COc1cccc([C@H]2C/C(=N\NC(=O)C(=O)NC(C)c3ccccc3)c3ccccc3N2)c1 (some centres not stated)	> 40 µM			> 25 mg/L	> 25 mg/L	> 25 mg/L	> 25 mg/L	> 25 mg/L	
O=C1CC(c2ccc(F)cc2)Nc2cc3c(cc21)OCO3 (configuration not stated)	2 µM			1 mg/L (≈ 3.51 µM)	0.8 mg/L (≈ 2.8 µM)	0.3 mg/L (≈ 1.05 µM)	0.4 mg/L (≈ 1.4 µM)	0.4 mg/L (≈ 1.4 µM)	0.2 mg/L (≈ 0.701 µM)
COc1cccc([C@H]2C/C(=N\NC(=O)C(=O)NC(C)c3ccccc3)c3cc4c(cc3N2)OCO4)c1 (some centres not stated)	> 40 µM			11.5 mg/L (≈ 23.6 µM)	> 25 mg/L	12 mg/L (≈ 24.7 µM)	6.3 mg/L (≈ 12.9 µM)	1.5 mg/L (≈ 3.08 µM)	
O=C1C[C@H](c2ccccc2F)Nc2cc3c(cc21)OCO3	12 µM			0.6 mg/L (≈ 2.1 µM)	1.25 mg/L (≈ 4.38 µM)	0.43 mg/L (≈ 1.51 µM)	0.85 mg/L (≈ 2.98 µM)	0.5 mg/L (≈ 1.75 µM)	
COc1cccc(-c2cc(O)c3cccnc3n2)c1	0.79 µM	24%							
COc1cccc(C2CC(=O)c3ccccc3N2)c1 (configuration not stated)	3.3 µM			0.23 mg/L (≈ 0.908 µM)	0.32 mg/L (≈ 1.26 µM)	0.11 mg/L (≈ 0.434 µM)	0.32 mg/L (≈ 1.26 µM)	0.12 mg/L (≈ 0.474 µM)	0.2 mg/L (≈ 0.79 µM)
COc1cccc([C@H]2CC(=O)c3ccccc3N2)c1	7.2 µM			0.5 mg/L (≈ 1.97 µM)	3.8 mg/L (≈ 15 µM)	0.5 mg/L (≈ 1.97 µM)	0.6 mg/L (≈ 2.37 µM)	0.5 mg/L (≈ 1.97 µM)	
COc1ccc(C2CC(=O)c3ccccc3N2)cc1 (configuration not stated)	> 40 µM			> 25 mg/L		> 25 mg/L	> 25 mg/L	> 25 mg/L	
COc1cccc(-c2cc(O)c3cc4c(cc3n2)OCO4)c1	0.74 µM	33%							
O=C1CC(c2ccccc2)Nc2ccccc21 (configuration not stated) [Aza-flavanone]	2.7 µM			0.013 mg/L (≈ 0.0582 µM)	0.013 mg/L (≈ 0.0582 µM)	0.07 mg/L (≈ 0.314 µM)	0.13 mg/L (≈ 0.582 µM)	0.013 mg/L (≈ 0.0582 µM)	0.13 mg/L (≈ 0.582 µM)
COc1ccccc1C1CC(=O)c2ccccc2N1 (configuration not stated)	> 40 µM			6 mg/L (≈ 23.7 µM)	25 mg/L (≈ 98.7 µM)	1.8 mg/L (≈ 7.11 µM)	6.5 mg/L (≈ 25.7 µM)	6 mg/L (≈ 23.7 µM)	12.5 mg/L (≈ 49.3 µM)
COc1cccc(C2CC(=O)c3cc4c(cc3N2)OCO4)c1 (configuration not stated)	0.82 µM	60%		0.04 mg/L (≈ 0.135 µM)	0.06 mg/L (≈ 0.202 µM)	0.02 mg/L (≈ 0.0673 µM)	0.04 mg/L (≈ 0.135 µM)	0.04 mg/L (≈ 0.135 µM)	0.06 mg/L (≈ 0.202 µM)
COc1cc2c(c(OC)c1OC)-c1ccc(OC)c(=O)cc1[C@@H](NC(C)=O)CC2 [COLCHICINE]				0.002 mg/L (≈ 0.00501 µM)	0.4 mg/L (≈ 1 µM)	0.002 mg/L (≈ 0.00501 µM)	> 0.4 mg/L	0.016 mg/L (≈ 0.0401 µM)	0.008 mg/L (≈ 0.02 µM)
CC(NC(=O)C(=O)N/N=C1\C[C@H](c2ccccc2F)Nc2cc3c(cc21)OCO3)c1ccccc1 (some centres not stated)	> 40 µM			9 mg/L (≈ 19 µM)	18 mg/L (≈ 37.9 µM)	10 mg/L (≈ 21.1 µM)	25 mg/L (≈ 52.7 µM)	9 mg/L (≈ 19 µM)	

Now from value to compound, other results behind:

IC50 (Tubulin)	inhibition (Tubulin (Bos taurus) [1])	inhibition (Tubulin (Bos taurus) [2])	SMILES	EC50 (A549)	EC50 (CAKI-1)	EC50 (KB)	EC50 (MCF7)	EC50 (HCT-8)	EC50 (SK-MEL-2)
0.56 µM	51%		O=C1C[C@@H](c2ccccc2F)Nc2cc3c(cc21)OCO3	0.18 mg/L (≈ 0.631 µM)	1 mg/L (≈ 3.51 µM)	0.08 mg/L (≈ 0.28 µM)	0.1 mg/L (≈ 0.351 µM)	0.09 mg/L (≈ 0.315 µM)	
> 40 µM			CC(NC(=O)C(=O)N/N=C1\C[C@@H](c2ccccc2F)Nc2cc3c(cc21)OCO3)c1ccccc1 (some centres not stated)	13 mg/L (≈ 27.4 µM)	> 25 mg/L	18 mg/L (≈ 37.9 µM)	8.5 mg/L (≈ 17.9 µM)	2.1 mg/L (≈ 4.43 µM)	
0.76 µM	89%	63%	O=C1CC(c2cccc(Cl)c2)Nc2ccc(N3CCCC3)cc21 (configuration not stated)	0.09 mg/L (≈ 0.275 µM)	0.95 mg/L (≈ 2.91 µM)	0.05 mg/L (≈ 0.153 µM)	0.31 mg/L (≈ 0.949 µM)	0.09 mg/L (≈ 0.275 µM)	0.08 mg/L (≈ 0.245 µM)
0.66 µM	91%	63%	COc1cccc(C2CC(=O)c3cc(N4CCCC4)ccc3N2)c1 (configuration not stated)	0.01 mg/L (≈ 0.031 µM)	0.008 mg/L (≈ 0.0248 µM)	0.008 mg/L (≈ 0.0248 µM)	0.11 mg/L (≈ 0.341 µM)	0.016 mg/L (≈ 0.0496 µM)	0.016 mg/L (≈ 0.0496 µM)
1.5 µM			COc1cccc(-c2cc(O)c3ccccc3n2)c1						
> 40 µM			COc1cccc([C@@H]2C/C(=N\NC(=O)C(=O)NC(C)c3ccccc3)c3ccccc3N2)c1 (some centres not stated)	8 mg/L (≈ 18.1 µM)	25 mg/L (≈ 56.5 µM)	8 mg/L (≈ 18.1 µM)	8 mg/L (≈ 18.1 µM)	3.8 mg/L (≈ 8.59 µM)	
1.1 µM			O=C1CC(c2ccccc2F)Nc2cc3c(cc21)OCO3 (configuration not stated)	0.08 mg/L (≈ 0.28 µM)	1 mg/L (≈ 3.51 µM)	0.06 mg/L (≈ 0.21 µM)	0.06 mg/L (≈ 0.21 µM)	0.13 mg/L (≈ 0.456 µM)	0.125 mg/L (≈ 0.438 µM)
2.3 µM			COc1cccc([C@H]2CC(=O)c3cc4c(cc3N2)OCO4)c1	0.09 mg/L (≈ 0.303 µM)	0.25 mg/L (≈ 0.841 µM)	0.07 mg/L (≈ 0.235 µM)	0.12 mg/L (≈ 0.404 µM)	0.08 mg/L (≈ 0.269 µM)	
> 40 µM			COc1cccc([C@@H]2C/C(=N\NC(=O)C(=O)NC(C)c3ccccc3)c3cc4c(cc3N2)OCO4)c1 (some centres not stated)	2.4 mg/L (≈ 4.93 µM)	12.5 mg/L (≈ 25.7 µM)	1.8 mg/L (≈ 3.7 µM)	3 mg/L (≈ 6.17 µM)	1 mg/L (≈ 2.06 µM)	
1.2 µM			COc1cccc([C@@H]2CC(=O)c3ccccc3N2)c1	0.15 mg/L (≈ 0.592 µM)	0.15 mg/L (≈ 0.592 µM)	0.12 mg/L (≈ 0.474 µM)	0.3 mg/L (≈ 1.18 µM)	0.09 mg/L (≈ 0.355 µM)	
0.49 µM	91%	65%	COc1cccc(-c2cc(O)c3cc(N4CCCC4)ccc3n2)c1						
